From PubChem
mABHD4 FP: ABHD4 inhibitors, primary screen, biochemical, fluorescence polarization, mouse; (Lyso)-N-acylphosphatidylethanolamine lipase (Mus musculus), Q8VD66; purified mABHD4, FP-Rh probe fluorescence polarization; inhibition, % at 8.92 µM; actives 0.54% (n = 370,000); AID 720543, 2013;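 active = inhibition exceeding the mean over every tested compound plus 3 SD, cut at about 30% in these data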;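 note: 0% = plate median of compound wells and 100% = S159A mutant with DMSO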
Target sequence (Q8VD66 whole entry, looked up): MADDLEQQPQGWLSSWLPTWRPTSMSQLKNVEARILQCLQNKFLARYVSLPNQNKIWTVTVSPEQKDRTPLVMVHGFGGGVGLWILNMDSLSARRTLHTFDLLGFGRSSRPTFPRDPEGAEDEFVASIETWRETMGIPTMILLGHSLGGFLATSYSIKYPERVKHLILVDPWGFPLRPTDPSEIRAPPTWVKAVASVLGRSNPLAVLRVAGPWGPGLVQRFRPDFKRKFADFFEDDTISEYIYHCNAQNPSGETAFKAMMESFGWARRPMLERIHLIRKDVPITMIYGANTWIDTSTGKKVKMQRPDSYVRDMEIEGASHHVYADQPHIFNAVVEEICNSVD
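assay system = mABHD4 protein | compound dosing = single nominal dose of 8.92 µM, 0.89% DMSO final | read-out basis = percent inhibition of probe binding, normalized to plate controls | schedule = Enzyme–compound pre-incubation 45 min, then probe 60 min, both 25 °C | detection = fluorescence polarization, excitation 525 nm, emission 598 nm, BODIPY TMR filters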
SIAE primary: human SIAE inhibitors, primary screen, biochemical, fluorescence polarization, FP-Rh probe, 1536-well HTS. Sialate O-acetylesterase (Homo sapiens), Q9HAT2. SIAE FP-Rh probe binding. inhibition, % at 9.66 µM. actives 0.69% (n = 370,000). AID 1053197, 2014;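 active = inhibition above a cutoff: mean of compounds within the control limits plus 3 SD of those, cut at about 17% in these data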;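 note: 0% = plate median of compound wells and 100% = probe without SIAE protein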
PRMT1 FP inh: PRMT1 methyltransferase inhibitors, primary screen, biochemical, fluorescence polarization; inhibition, % at 2.79 µM; recombinant PRMT1, activity-based probe fluorescence polarization; actives 1.3% (n = 370,000);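 active = inhibition above about 21% made by adding two undisclosed values, limit read from the data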
rCAG binder: binders of r(CAG) RNA repeats, primary screen, biochemical, fluorescence | AID 651821, 2012 | actives 1.3% (n = 370,000) | inhibition, % at 3 µM | r(CAG) RNA repeat, TO-PRO-1 dye displacement fluorescence;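 active = inhibition above the plate cutoff, the mean of all test compounds on that plate plus 3 SD, cut at about 35% in these data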;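 note: 0% = DMSO alone and 100% = 100 µM mitoxantrone as full dye displacement; higher means more dye released from RNA so lower well fluorescence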
TCR CD3 inh: inhibitors of human TCR-CD3 interaction, primary screen, biochemical, fluorescence, TAMRA-labeled TCR probe | inhibition, % at 9.4 µM | actives 0.37% (n = 360,000); in the data active = inhibition above about 19%;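 note: recombinant mutant TCR 2C K166C tagged with TAMRA read by polarization; 0% = receptor in buffer alone and 100% = receptor with positive control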
rCAG binder conf: small molecules binding CAG repeat RNA – biochemical, fluorescence, confirmation; shares compounds with rCAG binder; inhibition, % at 3 µM; r(CAG) RNA repeat, TO-PRO-1 dye displacement fluorescence; actives 70% (n = 4,300);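 active = inhibition above a per-plate cutoff, the mean inhibition of sample wells plus 3 SD, cut at about 35% in these data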;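 note: loss of TO-PRO-1 fluorescence as compound displaces dye from 1x1 AA loop RNA; 0% = DMSO only wells and 100% = 100 µM mitoxantrone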
dCAG dye counter: displacement of TO-PRO-1 from CAG DNA duplex, counter-screen for rCAG RNA repeat binder project, biochemical, fluorescence, TO-PRO-1 dye, d(CAG) DNA oligo; shares compounds with rCAG binder; d(CAG) DNA oligo TO-PRO-1 dye displacement; inhibition, % at 3 µM; actives 94% (n = 4,300); AID 652068, 2013;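 active = inhibition above its plate's cutoff, the mean test-well inhibition plus 3 SD, cut at about 4.8% in these data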;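 note: 0% = DNA dye mix with DMSO and 100% = 100 µM mitoxantrone; hits displace the dye from DNA and so lower well fluorescence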
An asterisk follows results filed as active. Most compounds without a hit are left out; they make up all but 3.3% or so of the library.

Screening COc1ccc(Br)cc1/C=N/NC(=O)c1cccnc1 returned mABHD4 FP -4, SIAE primary 15, PRMT1 FP inh -4, rCAG binder -1 and TCR CD3 inh -2.
O[C@H]1CN(Cc2cccs2)[C@@H](c2ccccc2)C[C@@H]1n1cc(C2CC2)nn1 was read as mABHD4 FP 0, SIAE primary 1, PRMT1 FP inh -1, rCAG binder 3 and TCR CD3 inh 6.
Cc1cccc(N2CC(C(=O)Nc3ccc(S(=O)(=O)Nc4nccs4)cc3)CC2=O)c1C (stereo unspecified) was read as mABHD4 FP 3, SIAE primary 2, PRMT1 FP inh -3, rCAG binder 30 and TCR CD3 inh 3.
O=C(CSc1ccncc1)Nc1ccc(S(=O)(=O)Nc2nccs2)cc1 was read as mABHD4 FP 4, SIAE primary -6, PRMT1 FP inh 6, rCAG binder 14 and TCR CD3 inh 8.
`Cc1ccc(S(=O)(=O)N2[C@@H](c3ccc(F)cc3)C(C(=O)O)=CC[C@H]2c2cccs2)cc1` gave mABHD4 FP 4, SIAE primary -1, PRMT1 FP inh 0, rCAG binder 43*, TCR CD3 inh -1, rCAG binder conf 37* and dCAG dye counter 9.9*.
O=C(COc1ccc2ccccc2c1)Nc1nc2ccccc2[nH]1 was read as mABHD4 FP -1, SIAE primary -7, PRMT1 FP inh 1, rCAG binder 5 and TCR CD3 inh -3.
Screening COc1ccc(OC)c(/C=C2\Oc3cc(OCC(=O)N4CCC(C(=O)O)CC4)ccc3C2=O)c1 returned mABHD4 FP -14, SIAE primary -24, PRMT1 FP inh -3, rCAG binder 38*, TCR CD3 inh -2, rCAG binder conf 42* and dCAG dye counter 8.6*.
Cc1noc(NS(=O)(=O)c2ccc(NC(=O)CCN3C(=O)c4ccccc4C3=O)cc2)c1C was read as mABHD4 FP 1, SIAE primary -1, PRMT1 FP inh 1, rCAG binder 14 and TCR CD3 inh 1.
Cc1ccc(S(=O)(=O)Nc2ccccc2C(=O)Nc2nc(-c3ccc(F)cc3)cs2)cc1 was read as mABHD4 FP -70, SIAE primary -26, PRMT1 FP inh 1, rCAG binder 89*, TCR CD3 inh 6, rCAG binder conf 93* and dCAG dye counter 81*.
For CC(=Cc1ccccc1)C=C1SC(=S)N(CCCC(=O)Nc2ccc(C(=O)O)cc2)C1=O the results were mABHD4 FP -44, SIAE primary -11, PRMT1 FP inh 5, rCAG binder 25 and TCR CD3 inh -4.
Screening Cc1ccccc1C(=O)N(C)[C@H]1C[C@H]2c3[nH]c4c(-c5ccc6c(c5)OCO6)cccc4c3CCN2C[C@H]1[C@H](C)O returned mABHD4 FP -2, SIAE primary -3, PRMT1 FP inh -2 and rCAG binder 5.
`CC1(C(=O)NS(=O)(=O)c2cccc(Cl)c2)CCN1C(=O)C1(c2ccc(Cl)cc2)CC1` (stereo unspecified) gave mABHD4 FP 2, SIAE primary 0, PRMT1 FP inh -2, rCAG binder 43*, TCR CD3 inh -2, rCAG binder conf 45* and dCAG dye counter 9.8*.
For CCOC(=O)CC1=NN(c2ccccc2)C(=O)C1 the results were mABHD4 FP 22, SIAE primary 6, PRMT1 FP inh 10, rCAG binder 38*, TCR CD3 inh -2, rCAG binder conf 9 and dCAG dye counter 5.0*.
For COC(=O)[C@]12C[C@H](CC(=O)NCCCCc3ccccc3)C(=O)N(Cc3cccc4ccccc34)C1=C[C@H](COCc1ccccc1)O[C@@H]2C the results were mABHD4 FP -9, SIAE primary -11, PRMT1 FP inh 6 and rCAG binder 14.
`CCc1cc(C(=O)O)c(NC(=O)/C=C/c2ccc(OC)c(OC)c2)s1` gave mABHD4 FP 6, SIAE primary -24, PRMT1 FP inh -1, rCAG binder 56*, TCR CD3 inh -5, rCAG binder conf 40* and dCAG dye counter 9.9*.
Screening C=CCNC(=O)CSc1nc2c(c(=O)[nH]1)CCCC2 returned mABHD4 FP 2, SIAE primary 3, PRMT1 FP inh 7 and rCAG binder 4.
Screening CCC[C@H]1[C@@H](NC(=O)c2cccc(C(F)(F)F)c2)CC[C@@]23CCCN2C(=O)CCC[C@@H]13 returned mABHD4 FP 2, SIAE primary -4 and PRMT1 FP inh 1.
`CC1(C(=O)NS(=O)(=O)c2ccc(F)cc2F)CCN1C(=O)Cc1ccc(-c2ccccc2)cc1` (stereo unspecified) gave mABHD4 FP -3, SIAE primary -14, PRMT1 FP inh -2, rCAG binder 58*, TCR CD3 inh 1, rCAG binder conf 44* and dCAG dye counter 11*.
Screening O=C(O)CCN1C(=O)/C(=C\c2cccc(Oc3ccccc3)c2)SC1=S returned mABHD4 FP -12, SIAE primary -9, PRMT1 FP inh 16, rCAG binder 62*, TCR CD3 inh 4, rCAG binder conf 78* and dCAG dye counter 35*.
For CC(C)N=C(N)N=C(N)Nc1ccc(Cl)cc1 the results were mABHD4 FP 2, SIAE primary -5, PRMT1 FP inh -6, rCAG binder 9 and TCR CD3 inh 8.
For CC(c1ccccc1)N1C(=O)c2ccc(C(=O)Nc3ccccc3C(=O)O)cc2C1=O (stereo unspecified) the results were mABHD4 FP -44, SIAE primary -35, PRMT1 FP inh 2, rCAG binder 81*, TCR CD3 inh -7, rCAG binder conf 87* and dCAG dye counter 70*.
Screening CCC(=O)NC(NC(=S)Nc1ccc(S(N)(=O)=O)cc1)C(Cl)(Cl)Cl (stereo unspecified) returned mABHD4 FP 4, SIAE primary 6, PRMT1 FP inh 1, rCAG binder 53*, TCR CD3 inh 2, rCAG binder conf 4 and dCAG dye counter 1.
Screening CCC(NC(=S)NC1CCCCC1)c1ccc(C(C)C)cc1 (stereo unspecified) returned mABHD4 FP -10, SIAE primary 0, PRMT1 FP inh -3, rCAG binder -9 and TCR CD3 inh 10.
`O=C1C(=Cc2cn(-c3ccccc3)nc2-c2ccc(OCc3ccccc3F)cc2)SC(=S)N1CCS(=O)(=O)O` gave mABHD4 FP -94, SIAE primary -78, PRMT1 FP inh 18, rCAG binder 72*, TCR CD3 inh 13, rCAG binder conf 65* and dCAG dye counter 45*.
